Laboratory results: ChEMBL document CHEMBL1250420, “Identification of chalcones as in vivo liver monofunctional phase II enzymes inducers” (Bioorg Med Chem, 2010)
The source made the active and inactive calls. The rule behind the calls is not given here.

How the values were obtained:
TK-10 = assay: Cytotoxicity against human TK10 cells; format: functional, cell-based
[1] = biological target: T1, Quinone oxidoreductase (Homo sapiens) (UniProt Q08257); assay: Induction of quinone reductase activity in human MCF7 cells; format: cell-based
T1 sequence (whole entry): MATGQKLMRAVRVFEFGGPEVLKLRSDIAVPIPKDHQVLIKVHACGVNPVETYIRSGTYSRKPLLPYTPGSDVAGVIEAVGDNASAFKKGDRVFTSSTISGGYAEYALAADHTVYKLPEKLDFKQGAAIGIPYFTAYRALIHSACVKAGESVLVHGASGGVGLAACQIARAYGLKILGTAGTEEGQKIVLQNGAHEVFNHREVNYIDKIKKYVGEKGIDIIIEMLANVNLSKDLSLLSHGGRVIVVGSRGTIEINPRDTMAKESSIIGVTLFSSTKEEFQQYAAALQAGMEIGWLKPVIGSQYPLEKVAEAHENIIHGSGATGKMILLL
Summary of the method: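 QR induction in MCF-7 tumour cells at 40 µM, a level chosen from a flavone dose–response; result given as ratio of QR specific activity, treated/control.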

[2] = Mutagenic activity in Salmonella typhimurium TA98 assessed as […] increase in number of revertants at 75 ug/plate after 48 hrs by Ames test; format: toxicity; conditions: salmonella enterica subsp. enterica serovar typhimurium
Summary of the method: (§1)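 TA98 pre-incubation Ames test without listed S9: 50 µL test solution, 500 µL 0.1 M phosphate pH 7.4 and 100 µL bacteria (2 × 10^9/mL), 60 min. Top agar with trace histidine/biotin, then 48 h at 37 °C and revertant count. Doses fall by thirds from the minimum toxic dose; DMSO and 4-NPD (20 µg/plate) controls; two independent experiments, means ± SD.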

[3] = Mutagenic activity in Salmonella typhimurium TA98 assessed as […] increase in number of revertants at 225 ug/plate after 48 hrs by Ames test; format: toxicity; conditions: salmonella enterica subsp. enterica serovar typhimurium; summary of the method: as §1
Rattus norvegicus [4] = assay: Induction glutathione-CYP1A1 in rat liver at 15 mg/kg, po qd by EROD assay; format: functional
Summary of the method: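 Rat liver CYP1A1 read as EROD activity: fluorescence increase from resorufin released from 7-ethoxyresorufin, in 100 mM phosphate buffer pH 7.6 with 250 µM NADPH. Oral dosing for 15 days over 3 weeks; change in specific activity expressed as % of basal-diet control, n = 5, means ± SE, Student's t-test.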

Rattus norvegicus [5] = assay: Toxicity in Sprague-Dawley rat assessed as change in body weight at 250 mg/kg, po; format: organism-based; design: dose 250 mg/kg, route oral; conditions: in vivo
Summary of the method: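 Healthy female Sprague–Dawley rats (about 200 g, 5–7 per group) given a single oral dose by intragastric syringe, suspended in saline/Tween 80 (4:1); vehicle-treated controls included. Daily weighing and observation for 3 days, then sacrifice with clinical biochemistry, haematology and organ histology.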

Rattus norvegicus [6] = assay: Induction of quinone reductase activity in rat liver at 15 mg/kg, po qd; format: functional
Summary of the method: (§2)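 Oral dosing for 15 days over 3 weeks, then liver QR read as loss of 600 nm absorbance of DCPIP (80 µM) with 0.2 mM NADH, 5 µM FAD, 25 mM Tris–HCl pH 7.4, 6% BSA, 0.01% Tween 20. Specific activity expressed as % change from basal-diet control, n = 5, means ± SE, Student's t-test.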

Rattus norvegicus [7] = assay: Toxicity in Sprague-Dawley rat assessed as leucocyte level at 10 mg/kg/day, po; conditions: in vivo
[8] = Mutagenic activity in Salmonella typhimurium TA98 assessed as […] increase in number of revertants at 8 ug/plate after 48 hrs by Ames test; format: toxicity; conditions: salmonella enterica subsp. enterica serovar typhimurium; summary of the method: as §1
HT-29 = assay: Cytotoxicity against human HT-29 cells; format: functional, cell-based
[9] = Mutagenic activity in Salmonella typhimurium TA98 assessed as […] increase in number of revertants at 25 ug/plate after 48 hrs by Ames test; format: toxicity; conditions: salmonella enterica subsp. enterica serovar typhimurium; summary of the method: as §1
MCF7 = assay: Cytotoxicity against human MCF7 cells; format: functional, cell-based
Rattus norvegicus [10] = assay: Induction glutathione-S-transferase activity in rat liver at 15 mg/kg, po qd; format: functional
Summary of the method: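 Hepatic GST after oral dosing for 15 days over 3 weeks. Substrates 1 mM CDNB and 1 mM reduced glutathione in 100 mM phosphate buffer pH 6.5; CDNB–GSH conjugate followed at 340 nm. Specific activity given as % change from basal-diet control, n = 5, means ± SE, Student's t-test.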

[11] = Mutagenic activity in Salmonella typhimurium TA98 assessed as […] increase in number of revertants at 3 ug/plate after 48 hrs by Ames test; format: toxicity; conditions: salmonella enterica subsp. enterica serovar typhimurium; summary of the method: as §1
Rattus norvegicus [12] = assay: Induction of quinone reductase activity in rat liver at 22.5 mg/kg, po qd; format: functional; summary of the method: as §2
Rattus norvegicus [13] = assay: Toxicity in Sprague-Dawley rat assessed as haemoglobin level at 10 mg/kg/day, po (RVb = 15.1 +/- 4.1 g/L); conditions: in vivo
Rattus norvegicus [14] = assay: Induction glutathione-CYP1A1 in rat liver at 15 mg/kg, po qd by EROD assay
Rattus norvegicus [15] = assay: Induction glutathione-S-transferase activity in rat liver at 15 mg/kg, po qd
Rattus norvegicus [16] = assay: Toxicity in Sprague-Dawley rat assessed as glutamic-oxalate transaminase level at 10 mg/kg/day, po (RVb = 71.4 +/- 7.8 U/L); conditions: in vivo
Rattus norvegicus [17] = assay: Toxicity in Sprague-Dawley rat assessed as glutamic-pyruvate level at 10 mg/kg/day, po (RVb = 22.8 +/-13.2 U/L); conditions: in vivo
Rattus norvegicus [18] = assay: Toxicity in Sprague-Dawley rat assessed as change in body weight at 10 mg/kg/day, po; conditions: in vivo
Liver microsomes [19] = assay: Metabolic stability in rat liver microsome; format: ADME
Summary of the method: (§3)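 Female Wistar rat liver microsomes (100,000 × g pellet) at 1 mg/mL protein with 400 µM flavonoid (DMSO <1%). Incubated 0.5 h at 37 °C, with or without an NADPH-generating system (MgCl2, NADP+, glucose 6-phosphate, G6PDH) in 0.1 M phosphate pH 7.4, 1.5 mM EDTA. Heat-inactivated control included; triplicate; read by UV spectra and chromatography.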

Liver microsomes [20] = assay: Metabolic stability in rat liver microsome in presence of NADPH; format: ADME; summary of the method: as §3
[21] = dose 15.0 mg/kg, in the assay text read “at 15.0 mg/kg” for “at 22.5 mg/kg”

Row | Compound | Activity (TK-10) | Activity (Rattus norvegicus [4]) [%] | Activity (Rattus norvegicus [6]) [%] | Activity (Rattus norvegicus [7]) [µL⁻¹] | Activity (HT-29) | Activity (MCF7) | Activity (Rattus norvegicus [10]) [%] | Activity (Rattus norvegicus [13]) [g/L] | Activity (Rattus norvegicus [12]; [21]) [%] | Activity (Rattus norvegicus [18]) | further results
1 | O=C(/C=C/c1ccccc1)c1ccccc1O [2'-HYDROXYCHALCONE] | Active | -60 | 10 | 5200 | Active | Active | 30 | 11.3 |  |  | Activity [1]: Active; Activity [2]: 20; Activity [3]: 14; Activity (Rattus norvegicus [5]): Non-toxic; Activity [8]: 16; Activity [9]: 17; Activity [11]: 13; Activity (Rattus norvegicus [12]; dose 22.5 mg/kg): 10%
2 | O=C(/C=C/c1ccc(Cl)cc1)c1ccccc1O | Active |  |  |  | Active | inactive |  |  | 20 |  | Activity (Rattus norvegicus [14]): -10%; Activity (Rattus norvegicus [15]): -20%
3 | O=C(/C=C/c1ccc2c(c1)OCO2)c1ccccc1O | inactive |  |  |  | inactive | inactive |  |  | 30 |  | Activity (Rattus norvegicus [14]): -50%; Activity (Rattus norvegicus [15]): -20%
4 | COc1ccc(/C=C/C(=O)c2ccccc2)cc1 [4-METHOXY CHALCONE] | Active | -30 | 10 |  | Active | inactive | -10 |  |  |  | 
5 | O=c1cc(-c2ccccc2Br)oc2ccccc12 | inactive |  |  | 4500 | inactive | Active |  | 9.6 |  | Non-toxic | Activity (Rattus norvegicus [16]): 52.9 U/L; Activity (Rattus norvegicus [17]): 45.4 U/L
6 | O=c1cc(-c2ccccc2)oc2ccccc12 [FLAVONE] | inactive |  | -30 |  | inactive | inactive |  |  |  |  | 
7 | CSc1ccc(/C=C/C(=O)c2ccccc2)cc1 | Active | 750 | 20 |  | inactive | inactive | 30 |  |  |  | 
8 | COc1ccc(/C=C/C(=O)c2ccccc2O)cc1 | Active |  |  | 7300 | inactive | Active |  | 12.3 | 60 |  | Activity (Rattus norvegicus [16]): 52.2 U/L; Activity (Rattus norvegicus [14]): -40%; Activity (Rattus norvegicus [15]): -10%; Activity (Rattus norvegicus [5]): Non-toxic; Activity (Rattus norvegicus [17]): 13.2 U/L
9 | O=C(/C=C/c1ccccn1)c1ccccc1O | Active |  |  |  | Active | Active |  |  | 13 |  | Activity [1]: Active; Activity [2]: 17; Activity (Rattus norvegicus [14]): 10%; Activity (Rattus norvegicus [15]): 20%; Activity [3]: 18; Activity [8]: 17; Activity [9]: 16; Activity [11]: 13
10 | O=C(/C=C/c1ccc(Cl)cc1)c1ccccc1 [4-CHLORO CHALCONE] | Active | 40 | 10 |  | Active | inactive | -20 |  |  |  | 
11 | CN(C)c1ccc(/C=C/C(=O)c2ccccc2O)cc1 | inactive |  |  | 5500 | inactive | inactive |  | 11.5 |  | Non-toxic | 
12 | Nc1ccc(/C=C/C(=O)c2ccccc2O)cc1 | inactive |  |  |  | inactive | inactive |  |  | 0 |  | 
13 | COc1ccc(/C=C/C(=O)c2ccccc2O)cc1OC | Active |  |  | 9600 | inactive | Active |  | 9.3 | -20 | Non-toxic | Activity (Rattus norvegicus [16]): 62.1 U/L; Activity (Rattus norvegicus [17]): 15 U/L
14 | O=C(/C=C/c1ccc(Br)cc1)c1ccccc1O | inactive |  |  | 7700 | inactive | inactive |  | 8.4 | 128 | Non-toxic | Stability (Liver microsomes [19]): Stable; Activity [1]: Active; Activity (Rattus norvegicus [16]): 61.7 U/L; Activity (Rattus norvegicus [14]): -80%; Activity (Rattus norvegicus [15]): -30%; Stability (Liver microsomes [20]): Stable; Activity (Rattus norvegicus [17]): 26 U/L
15 | O=C(/C=C/c1cccs1)c1ccccc1O |  | 20 | 10 |  |  |  | 10 |  |  |  | Activity [2]: 13; Activity [3]: 14; Activity [8]: 16; Activity [9]: 19; Activity [11]: 15
16 | O=c1cc(-c2ccc(Br)cc2)oc2ccccc12 | inactive |  | 30 |  | inactive | inactive |  |  |  | Non-toxic | 
17 | O=C1CC(c2ccccc2Br)Oc2ccccc21 (centres undefined) | inactive | 30 | 10 |  | inactive | Active | 10 |  |  |  | 
18 | COc1ccc(C2CC(=O)c3ccccc3O2)cc1 (centres undefined) | Active |  |  | 8600 | inactive | Active |  | 11.3 |  | Non-toxic | 
